Reference: ChEMBL document CHEMBL1142858, “Conformationally constrained analogues of diacylglycerol (DAG). 27. Modulation of membrane translocation of protein kinase C (PKC) isozymes alpha and delta by diacylglycerol lactones (DAG-lactones) containing rigid-rod acyl groups” (J Med Chem, 2007)
Active and inactive are the calls of the source. The rule behind the calls is not given here.

Assays:
[1] = target: Protein kinase C alpha type (Homo sapiens, UniProt P17252); test: Displacement of [3H]PDBu from PKCalpha
Method in brief: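 Competition with [3H]PDBu for binding to recombinant single isozyme PKC alpha in the presence of phosphatidylserine. ID50 is taken from a least-squares fit of a sigmoidal competition curve. Ki = ID50/(1 + L/Kd), where L is free [3H]PDBu at the ID50 and Kd is the [3H]PDBu dissociation constant. Mean ± standard error, three determinations.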

[2] = Inhibition of cell proliferation in WEHI231 cell line after 48 hrs; type: functional, cell-based; settings: Mus musculus, WEHI231, 48 h
Method in brief: (§1)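 WEHI-231 cells in DMEM with 10% FBS and 50 µM β-mercaptoethanol are plated at 1 × 10⁵ viable cells/mL and dosed 24 h later (final DMSO 0.1%) for 48 h. Cells are triturated to single-cell suspension and counted on a Coulter counter. Counts are given as % of the DMSO control. Mean ± SEM of three independent experiments.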

U-937 [3] = test: Induction of attachment of U937 cells after 48 hrs; type: functional, cell-based; settings: Homo sapiens; for EC50: U-937, 48 h
Method in brief: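 U937 monocytes in RPMI-1640 with 10% FBS are plated at 1 × 10⁵ cells/mL and exposed (final DMSO 0.1%) for 48 h. Non-attached cells and attached cells (after trypsinization) are counted on a Coulter counter. Attached cells are expressed as % of total cells. Mean ± SEM of three independent experiments.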

CHO [4] = test: Translocation of PKC from cytosol to membrane in CHO cells; type: functional, cell-based; settings: Cricetulus griseus
Method in brief: (§2)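 CHO cells in F12-K with 10% FBS are transfected with GFP-tagged PKC alpha or PKC delta. Live cells are imaged by confocal microscopy with 488 nm excitation, time-lapse every 30 s. Redistribution from cytosol to plasma and internal membranes is followed before and after ligand addition at 10 or 20 µM, over up to about 120 min. Three independent experiments.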

U-937 [5] = test: Reduction of PMA-induced attachment of U937 cells at 30 uM after 48 hrs; type: functional, cell-based; settings: Homo sapiens
CHO [6] = test: Translocation of PKCalpha from cytosol to membrane in CHO cells at 20 uM after 120 mins; type: functional, cell-based; settings: Cricetulus griseus; method in brief: as §2
[7] = Inhibition of cell proliferation in WEHI231 cell line at 10 uM after 48 hrs; type: functional; settings: Mus musculus, WEHI231, 48 h; method in brief: as §1
LNCaP = test: Stimulation of ERK phosphorylation in LNCaP cells at 10 uM after 30 min relative to PMA; type: cell-based; settings: Homo sapiens
Method in brief: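 LNCaP prostate cells in RPMI-1640 with 10% FBS are plated at about 60% confluency and treated 24 h later for 15 or 30 min. Cells are PBS-washed and lysed, and lysates go through 10% SDS-PAGE and immunoblotting with anti-phosphoERK. Phospho-ERK band intensity is expressed relative to 100 nM PMA (= 100%).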

[8] = Stimulation of ERK phosphorylation in LNCaP cells after 30 min; type: functional, cell-based; settings: Homo sapiens, 0.5 h
Method in brief: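 LNCaP prostate cells in RPMI-1640 with 10% FBS, plated at about 60% confluency and treated 24 h later with a range of concentrations for 15 or 30 min. Cells were washed with PBS and total lysates run on 10% SDS-PAGE, blotted and probed with anti-phosphoERK. Band intensity was expressed relative to 100 nM PMA (= 100%). Approximate EC50 was read from the graph; mean ± SEM of three experiments.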

CHO [9] = test: Translocation of PKCalpha from cytosol to membrane in CHO cells; type: functional, cell-based; settings: Cricetulus griseus; method in brief: as §2
CHO [10] = test: Translocation of PKCdelta from cytosol to membrane in CHO cells; type: functional, cell-based; settings: Cricetulus griseus; method in brief: as §2
[11] = Induction of IL6 secretion in WEHI231 cells at 30 uM after 6 hrs relative to 10 uM PMA; type: functional, Mus musculus; settings: in the assay text read “10 nM PMA” for “10 uM PMA”
Method in brief: (§3)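 WEHI-231 cells are grown in DMEM with 10% FBS and 50 µM β-mercaptoethanol. They are plated at 1 × 10⁵ viable cells/mL and dosed 24 h later (final DMSO 0.1%) for 6 or 24 h. IL-6 in the supernatant is measured by ELISA, one measurement per experiment. It is expressed as % of IL-6 induced by 10 nM PMA at 6 h.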

[12] = Induction of IL6 secretion in WEHI231 cells at 30 uM after 24 hrs relative to 10 uM PMA; type: functional, Mus musculus; settings: in the assay text read “10 nM PMA” for “10 uM PMA”; method in brief: as §3

Row | Structure (SMILES) | Ki [1] [nM] | EC50 (U-937 [3]) [nM] | EC50 [2] [nM] | other results
1 | COc1ccc(C#Cc2ccc(C#Cc3ccc(C(=O)OCC4(CO)CC(=C(C)C)C(=O)O4)cc3)cc2)cc1 (centres undefined) | 5.88 | 260 | 430 | 
2 | CC(C)=C1CC(CO)(COC(=O)c2ccc(C#Cc3ccc(C#Cc4ccc(OCCOCCOCCN(CC(=O)OC(C)(C)C)CC(=O)OC(C)(C)C)cc4)cc3)cc2)OC1=O (centres undefined) | 111 |  |  | 
3 | C#Cc1ccc(C#Cc2ccc(C#Cc3ccc(C(=O)OCC4(CO)CC(=C(C)C)C(=O)O4)cc3)cc2)cc1 (centres undefined) | 11.6 | 250 | 400 | Activity (U-937 [5]): Active; Activity (CHO [6]): Active
4 | COC(=O)COc1ccc(C#Cc2ccc(C#Cc3ccc(C#Cc4ccc(C(=O)OCC5(CO)CC(=C(C)C)C(=O)O5)cc4)cc3)cc2)cc1 (centres undefined) | 127 |  |  | 
5 | CCCCCCCCCC(=O)OCC1(CO)CC(=C(C)C)C(=O)O1 (centres undefined) | 15.9 |  |  | EC50 [8]: 3000 nM; Activity [11]: 80%; Activity [12]: 25%; Activity (U-937 [3]): inactive; Activity (CHO [9]): Active; Activity (CHO [10]): Active
6 | CCCCCCCCCCCCCC(=O)O[C@@H]1[C@@H](C)[C@@]2(O)[C@@H](C=C(CO)C[C@]3(O)C(=O)C(C)=C[C@@H]23)[C@@H]2C(C)(C)[C@]12OC(C)=O [PHORBOL MYRISTATE ACETATE] |  | 0.45 | 0.85 | 

Further lines, with some results ahead:

Row | Ki [1] [nM] | EC50 (U-937 [3]) [nM] | Structure (SMILES) | EC50 [2] [nM] | other results
7 | 1390 |  | CC(C)=C1CC(CO)(COC(=O)c2ccc(C#Cc3ccc(C#Cc4ccc(OCCOCCOCCOC(=O)N(CC(=O)O)CC(=O)O)cc4)cc3)cc2)OC1=O (centres undefined) |  | Activity (CHO [4]): Active
8 | 18.3 |  | CC(C)=C1CC(CO)(COC(=O)c2ccc(C#Cc3ccc(C#Cc4ccc(OCCOCCOCCOC(=O)N(CC(=O)OC(C)(C)C)CC(=O)OC(C)(C)C)cc4)cc3)cc2)OC1=O (centres undefined) |  | inhibition at 10 µM [7]: 35%; Activity (U-937 [3]): Active
9 | 52.7 | 1000 | COC(=O)CCCCCCCCCCCCCCCOc1ccc(C#Cc2ccc(C#Cc3ccc(C(=O)OCC4(CO)CC(=C(C)C)C(=O)O4)cc3)cc2)cc1 (centres undefined) | 3000 | Activity (LNCaP): Active
10 | 5.23 |  | C#Cc1ccc(C#Cc2ccc(C(=O)OCC3(CO)CC(=C(C)C)C(=O)O3)cc2)cc1 (centres undefined) | 3000 | EC50 [8]: 400 nM; Activity (CHO [9]): Active; Activity (CHO [10]): Active
11 | 15.8 |  | COC(=O)COc1ccc(C#Cc2ccc(C#Cc3ccc(C(=O)OCC4(CO)CC(=C(C)C)C(=O)O4)cc3)cc2)cc1 (centres undefined) |  | 
